Only some compounds are listed: those with a hit (about 2.8% of all), similar ones and a draw of the others.
Rad51 HR inh: human RAD51 strand exchange inhibitors, primary screen, biochemical, fluorescence; DNA repair protein RAD51 homolog 1 (Homo sapiens), Q06609; hRad51 DNA strand exchange, fluorescence dequenching; inhibition, % at 10 µM; actives 0.085% (n = 200,000); AID 1385, 2008;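 active = inhibition above 40% at the single screening dose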;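 note: 0% = DMSO control wells and 100% = blanks with heterologous ssDNA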
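Material: human Rad51–ssDNA filaments; Probe or stimulus: labelled 47-mer dsDNA for strand exchange; Doses: single 10 µM dose; Incubation: 37 °C 15-min filament assembly, 30-min compound preincubation, 15-min exchange; Technique: FRET fluorescence dequenching, excitation 485 nm, emission 520 nm; Measure: Fluorescence-based percent inhibition, control- and blank-normalised; Benchmarks: plate control and blank wells.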
NPY-Y1 PAM-ag: NPY-Y1 receptor potentiators or agonists, primary screen, cell-based; Neuropeptide Y receptor type 1 (Homo sapiens), P25929; NPY-Y1 expressing cells, potentiator/agonist activation; activation, % at 3.6 µM; actives 0.37% (n = 220,000); AID 1304, 2008; in the data active = activation above about 33%, passing the limit was not always enough;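 note: cells stimulated with NPY at EC10 then isoproterenol at EC100; 0% = low agonist plus stimulus and 100% = saturating agonist plus stimulus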
Target sequence (P25929 whole entry, looked up): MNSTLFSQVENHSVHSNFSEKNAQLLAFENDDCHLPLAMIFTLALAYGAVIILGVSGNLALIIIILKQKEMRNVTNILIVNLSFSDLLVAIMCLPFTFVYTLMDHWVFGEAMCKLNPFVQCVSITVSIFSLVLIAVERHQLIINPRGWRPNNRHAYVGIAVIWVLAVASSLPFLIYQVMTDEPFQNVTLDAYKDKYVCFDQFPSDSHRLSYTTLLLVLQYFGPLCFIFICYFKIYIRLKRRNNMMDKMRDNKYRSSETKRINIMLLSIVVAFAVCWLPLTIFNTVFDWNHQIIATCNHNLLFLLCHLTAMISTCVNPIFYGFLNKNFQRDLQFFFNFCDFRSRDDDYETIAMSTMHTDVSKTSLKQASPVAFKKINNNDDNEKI
NPY Y1 blocker: NPY-Y1 receptor antagonists, primary screen, cell-based; Neuropeptide Y receptor type 1 (Homo sapiens), P25929; actives 1% (n = 200,000); HEK293-CNG Y1 cells, membrane potential fluorescence; NPY at EC95, then isoproterenol; inhibition, % at 3.6 µM; AID 1040, 2008;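 active = inhibition above the campaign mean inhibition of all tested compounds plus 3 SD, cut at about 20% in these data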;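 note: 0% = DMSO wells given NPY plus isoproterenol and 100% = isoproterenol alone without NPY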
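System: HEK293 cells with Y1 receptor plus CNG channel / Probe or stimulus: NPY 25 nM then isoproterenol 1 µM plus Ro 20-1724 25 µM / Compound: one concentration, 3.6 µM, in 0.4% DMSO / Schedule: compound incubation 1 h at room temperature, readout 45 min post-stimulation / Measured by: membrane potential fluorescence / Read-out: % inhibition of NPY effect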
NPY-Y2 PAM-ag: NPY-Y2 potentiators or agonists, primary screen, cell-based; Neuropeptide Y receptor type 2 (Homo sapiens), P49146; AID 1359, 2008; activation, % at 3.6 µM; actives 0.45% (n = 220,000); cells expressing NPY-Y2, potentiator/agonist read-out; in the data active = activation above about 27%;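 note: cells stimulated with NPY near EC25 plus isoproterenol at EC100; 0% = vehicle plus submaximal agonist and 100% = vehicle plus saturating agonist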
NPY Y2 blocker: NPY-Y2 receptor antagonists, primary screen, cell-based; inhibition, % at 2.7 µM; actives 0.99% (n = 140,000); Neuropeptide Y receptor type 2 (Homo sapiens), P49146; NPY-Y2 expressing cells, antagonist mode; in the data active = inhibition above about 17%;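 note: 0% = vehicle with agonist challenge and 100% = reference antagonist with challenge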
Measles CPE: compounds protecting cells from measles virus cytopathic effect, primary screen, measles RdRp inhibitor project, single point, MLSMR library, absorbance; protection (pct of control), % at 4 µM; Measles virus-infected cells, CPE protection; actives 1.5% (n = 140,000); in the data active = protection mostly above about 24%, no sharp cut-off; inactive = mostly below about 26%
An asterisk follows results filed as active; / = not tested or not shown.

SMILES	Rad51 HR inh	NPY-Y1 PAM-ag	NPY Y1 blocker	NPY-Y2 PAM-ag	NPY Y2 blocker	Measles CPE
O=C(CSc1nnnn1-c1cccc2ccccc12)N1CCOCC1	-3	3	2	8	1	36*
Cc1ccccc1C(=O)NC(=S)Nc1sc2c(c1C#N)CCC(C)C2 (centres undefined)	4	0	1	-20	1	59*
NNC(=O)c1sccc1OCc1cccc(C(F)(F)F)c1	2	-33	6	-18	/	/
COc1ccc(N(C(=O)COc2ccc(C)cc2)S(=O)(=O)c2ccc(C)cc2)cc1	7	7	7	-7	4	21
CC(=O)Nc1cccc(NC(=O)Nc2ccc(C(C)=O)cc2)c1	-2	36	-11	15	-4	44*
O=C(NCC(=O)N(c1ccc2c(c1)OCO2)C(C(=O)NC1CCCC1)c1cccs1)c1ccco1 (centres undefined)	-3	-1	-4	4	4	66*
Cc1ccc(/C=N/NC(=O)c2cc(C)oc2C)cc1	11	11	/	6	/	/
CCOC(=O)c1sc(NC(=O)CCN2CCN(CC)CC2)c(C(=O)OCC)c1C	-1	-9	7	-1	/	/
O=c1cc(N2CCCCC2)c(-c2ccccc2)n[nH]1	16	10	-2	-5	/	/
Cc1nccn1CC(=O)N/N=C/c1cccc(O)c1	-1	-7	1	5	2	24
Nc1c2c(nc3ccccc13)CCCC2	-9	-24	-5	8	3	14
COCC(C)n1c(SCc2cc(=O)n3cc(C)ccc3n2)nc2ccccc2c1=O (centres undefined)	-3	-4	6	-14	/	/
CC(C)NCC(O)COc1ccc(Br)cc1 (centres undefined)	2	75*	-8	54*	/	/
O=C(NC(=S)Nc1ccccc1N1CCCC1)c1cccc(F)c1	1	-18	-1	-1	/	/
Cn1c(=O)c2[nH]c(N3CCN(c4ccccn4)CC3)nc2n(C)c1=O	-2	16	-4	14	/	/
COc1cccc(C(=O)Nc2ccc(C)cc2)c1	4	-14	-9	8	4	17
NC(N)=NC(N)=Nc1ccc(SC(F)(F)F)cc1	27	1	9	-6	0	24*
O=C(NC1CCCCCCC1)C1c2ccccc2C(=O)N1Cc1cccs1 (centres undefined)	-2	-28	33*	-2	31*	17
COc1cc(/C=N/Nc2nc3ccccc3s2)cc([N+](=O)[O-])c1O	13	3	/	-9	/	/
COc1ccccc1NC(=O)NCCN1CCNC1=O	8	-11	/	6	/	/
CCOC(=O)c1ccc(CC(=O)c2ccc(O)cc2O)o1	-10	34	-3	35*	2	8
CCOc1ccccc1NC(=S)Nc1ccc(S(N)(=O)=O)cc1	/	-16	0	-2	/	/
CC1CCN(c2ccccc2NC(=S)NC(=O)c2ccco2)CC1	-2	-48	35*	-25	12	/
CCOC(=O)c1c(C)n(C)c2cc(Br)c(O)c(O)c12	-1	-5	/	-14	/	/
COc1ccc(CCN=C(N)NS(=O)(=O)c2ccc(F)cc2)cc1	/	15	-5	12	/	/
SMILES	Rad51 HR inh	NPY-Y1 PAM-ag	NPY Y1 blocker	NPY-Y2 PAM-ag	NPY Y2 blocker	Measles CPE
Cc1ncsc1C(=O)N1CCCC(CNS(=O)(=O)c2cccs2)C1 (centres undefined)	-18	9	-1	7	/	/
CC1=CS/C(=C(/C#N)C(=O)N2CCCCC2)N1c1ccccc1	-8	19	-4	7	1	33*
O=C(COC(=O)c1ccc(Br)cc1)NCc1ccc(F)cc1	3	-5	8	-10	/	/
O=C(O)C1CC1c1ccc(Br)cc1 (centres undefined)	-2	-42	31*	-35	15	25
Cn1c(C2=C(O)CN(Cc3ccccc3)C2=N)[n+](C)c2ccccc21	30	17	-4	2	/	/
N#C/C(=C\c1c(N2CCOCC2)nc2ccccn2c1=O)S(=O)(=O)c1ccccc1	9	-8	-3	9	-1	27*
CCC(CC)NC(=O)c1oc2ccccc2c1COc1ccccc1	-8	-7	32*	1	26*	7
CN(C)CCCC(=O)c1ccc2c(c1)OCO2	-1	1	-2	1	0	35*
Cc1cc(=O)oc(C)c1C(=O)NCCCN1CCN(c2ccc(F)cc2)CC1	-8	-20	3	8	-1	43*
c1ccc(CCCCNCC2COc3ccccc3O2)cc1 (centres undefined)	13	-4	20*	-19	/	/
CS(=O)(=O)N1CCN(C(=O)c2ccc(Cl)s2)CC1	43*	2	4	-6	/	/
CCCCOC(=O)Nc1ccc(S(=O)(=O)Nn2cnnc2)cc1	-2	-7	10	-10	1	18*
CN(Cc1ccccc1)c1ncnc2c1cnn2-c1ccccc1	4	-41	7	-1	5	11
COc1cccc(NC(=O)C(c2ccccc2)N2CCCCC2)c1 (centres undefined)	-3	9	11	-1	/	/
CSc1ccc(S(=O)(=O)Nc2ccc3c(c2)OCCO3)cc1	-2	12	3	3	5	42*
O=C(N/N=C/c1ccc2c(c1)OCO2)C(=O)Nc1ccc2ccccc2c1	-7	-12	3	-2	/	/
CN(C)C(=O)CSc1nnc(-c2ccc(F)cc2)c2ccccc12	-7	9	/	-21	/	/
CCn1ncc(/C=N\NC(=O)Cc2ccc([N+](=O)[O-])cc2)c1C	/	-15	1	-3	4	46*
Cc1cc(C)nc(N2CCC(C(=O)NCC3CCCCC3)CC2)n1	3	17	-1	0	1	33*
O=C(NC1CCCC1)C(c1ccccc1)N(Cc1ccc2c(c1)OCO2)C(=O)Cc1cccs1 (centres undefined)	-10	-34	23*	-8	21*	5
O=C(COC(=O)CCSc1ccccc1)NCc1ccccc1Cl	-3	-21	1	-12	4	75*
O=C(NCc1ccccn1)c1cc(-c2ccccc2)nc2ccccc12	/	-8	1	5	3	11

Screening data: PubChem, several laboratories
